Screening results: PubChem, Sanford-Burnham Center for Chemical Genomics
697 NFkB inh = inhibitors of PMA/ionomycin-induced NF-kB reporter, 697 cells, primary screen, B-cell NF-kB inhibitor project, cell-based, luminescence, uHTS; hit rate 0.33% among 330,000; AID 435022, 2010; inhibition, % at 4 µM; 697 B-cell NF-kB luciferase reporter, 16 h; in the data active = inhibition above about 35%
Jurkat NFkB inh = inhibitors of induced NF-kB luciferase reporter, primary screen, TCR NF-kB activation inhibitor project, cell-based, luminescence, uHTS; Jurkat, PMA/ionomycin-induced NF-kB luciferase reporter; inhibition, % at 4 µM; hit rate 0.53% among 330,000; AID 435003, 2010; in the data active = inhibition above about 50%
Gli-Sufu antag = Gli-Sufu pathway antagonists, primary screen, luciferase luminescence, Sufu-KO-LIGHT cells, uHTS | Sufu-KO-LIGHT fibroblasts, Gli luciferase reporter luminescence | inhibition, % at 5 µM | hit rate 0.74% among 340,000;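 active = inhibition above about 55%, limit read from the data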;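 also: 0% = DMSO-treated cells and 100% = wells with medium but no cells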
Hep lipid drop = inhibitors of hepatocyte lipid droplet formation, primary screen, imaging, high-throughput imaging, BODIPY stain; AML12 mouse hepatocytes, oleate lipid droplets; inhibition, % at 6.5 µM; hit rate 0.4% among 240,000;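 active = lipid droplet intensity inhibited by at least 50%, with more than 500 cells counted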
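Assay system: AML12 hepatocytes (mouse) / Also added: 100 µM oleic acid challenge / Times: overnight treatment with compound plus oleate / Detection: high-content imaging of BODIPY-stained droplets and DAPI nuclei / Evaluation: % inhibition of lipid droplet signal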
hiPSC survival = enhancers of single-cell hiPSC survival, primary screen, ATPlite luminescence. 100% = ROCK inhibitor wells, 0% = DMSO. survival enhancement, % at 20 µM. hit rate 0.044% among 360,000. AID 602274, 2012; in the data active = survival enhancement above about 18%;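 also: cells exposed to compounds for 16 hours before the ATP read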
H9c2 TAG inh = inhibitors of triacylglycerol accumulation, primary screen, cell-based, uHTS, fluorescence, H9c2 | H9c2 cells, Nile Red lipid (TAG) fluorescence; cells loaded with 200 µM oleic acid | inhibition, % at 12.5 µM | hit rate 0.66% among 230,000 | AID 651582, 2012;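 active = pattern-corrected inhibition of lipid staining of at least 50% with the nuclear-stain viability signal not falling by more than 50%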;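 also: 0% = DMSO wells and 100% = triacsin C control wells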
Gli-Sufu confirm = Gli-SUFU pathway antagonists, confirmation, single concentration, luciferase luminescence, Sufu-KO-LIGHT cells; hit rate 40% among 2,500; inhibition, % at 5 µM; AID 602428, 2012; Gli luciferase reporter; shares compounds with Gli-Sufu antag;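 active = mean inhibition at 5 µM reaching about 45%, limit read from the data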;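 also: plate controls were DMSO-treated cells for no effect and wells lacking cells for full effect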
SufuKO cytotox = cytotoxicity in Sufu-KO-LIGHT cells, confirmation, cytotoxicity control for Gli-SUFU antagonist project, cell-based, ATP luminescence, single concentration; shares compounds with Gli-Sufu antag; cytotoxicity, % at 5 µM; hit rate 32% among 2,500;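 active = mean cytotoxicity at 5 µM above about 25%, limit read from the data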;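 also: cells exposed to compound overnight for roughly 16 to 18 hours; plate controls were DMSO wells with cells for no effect and medium without cells for full effect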
Wnt3a counter = Wnt3a reporter signal inhibition, confirmation, counter-screen for Gli-SUFU antagonist project, Wnt-LIGHT cells, luminescence, single concentration; shares compounds with Gli-Sufu antag; inhibition, % at 6.25 µM; Wnt3a-driven luciferase reporter; AID 651995, 2013; hit rate 20% among 2,500;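 active = mean inhibition above about 25%, limit read from the data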
Numbers without * were called inactive; . = no result shown. The list is not random: actives were taken first. Their share in the collection is about 1.8%.

SMILES	697 NFkB inh	Jurkat NFkB inh	Gli-Sufu antag	Hep lipid drop	hiPSC survival	H9c2 TAG inh	Gli-Sufu confirm	SufuKO cytotox	Wnt3a counter
COc1ccc(Nc2ncnc3sccc23)cc1OC	-5.7	-28.9	-6.8	30.5	-0.8	.	.	.	.
CC1(C)Cc2c(cnn2-c2ccc(F)cc2)C(NC(=O)CCCN2CCCCC2=O)C1 (stereo not drawn)	-8.2	-7.2	7.5	-15.9	0.0	-6.5	.	.	.
CCOc1ccc(Cl)cc1S(=O)(=O)n1cnc2ccccc21	-43.6	46.5	4.0	-22.5	4.3	6.9	.	.	.
C[C@@H]1COC(=O)[C@H](NC(=O)OCC2c3ccccc3-c3ccccc32)C/C=C\C[C@@H](CC(=O)N[C@@H](CO)Cc2ccccc2)C(=O)N1	2.6	-3.2	58.6*	.	4.6	-21.6	56.8*	19.3	-59.1
CC(OC(=O)CCC(=O)c1ccc(Cl)s1)C(=O)NC1(C#N)CCCCC1 (stereo not drawn)	-1.7	-12.2	93.7*	.	-0.5	7.0	21.9	2.4	-17.3
COc1cc(C)c(C)cc1S(=O)(=O)N1CCN(Cc2ccccc2)CC1	-42.2	-28.4	50.4	.	0.5	.	18.2	-4.2	13.6
Cc1cc(C)nc(Nc2nc(C(N)c3ccccc3)cs2)n1 (stereo not drawn)	.	.	.	.	-3.2	9.8	.	.	.
CCOc1ccc(/C=C2\SC(=S)N(CCC(=O)N(CCO)c3ccccc3)C2=O)cc1	21.5	-6.1	50.7	-19.9	-0.3	4.6	18.1	23.4	-10.7
Cc1ccc(C#N)c(SCc2cc3c(cc2Cl)OCO3)n1	-5.4	13.8	-3.3	.	1.2	.	.	.	.
COc1cccc(NC(=S)N2CCC(N(C)CC3CCCO3)CC2)c1 (stereo not drawn)	6.8	-11.3	3.6	-6.2	7.5	.	.	.	.
CCCCCCOc1ccc(C(=O)NCCCn2ccnc2)cc1	-5.1	-15.8	-3.6	-10.3	-0.4	-4.8	.	.	.
COc1ccc(OCc2nnc(SCC(=O)Nc3ccccc3F)o2)cc1	4.7	10.0	-9.5	-4.1	0.2	.	.	.	.
COc1cccc(NC(=O)COC(=O)C2CC2)c1	5.3	-82.1	-11.0	.	-0.4	1.6	.	.	.
COc1ccc(C)cc1NC(=O)CCN1CCN(c2ccccc2F)CC1	1.6	0.8	58.8*	-10.3	-0.1	.	14.8	10.8	-1.4
CC1CCN(c2ccc(/C=C(\C#N)c3nn(-c4ccccc4)c(N)c3C#N)cc2[N+](=O)[O-])CC1	15.2	-4.8	22.7	-10.1	0.4	.	.	.	.
Cc1cc(C(=O)CSc2nnc3ccccn23)c(C)n1-c1ccccc1	-24.7	16.5	54.3	-15.0	-1.2	.	64.6*	40.2*	95.8*
CCn1c(SCC(=O)NNC(=O)c2ccc(C)cc2)nnc1C1CC1	11.3	-15.4	-24.9	-2.7	-0.6	.	.	.	.
CC(C)(C)N(NC(=O)Nc1ccc(Cl)c(Cl)c1)C(=O)c1ccccc1	18.1	-4.5	8.0	.	0.8	5.1	.	.	.
COc1cc2c(cc1OC)[C@@H](NC(=O)C(C)C)[C@H](OCc1ccccc1)C2	11.9	.	-4.7	.	2.5	5.8	.	.	.
CCSCc1nnc(SCC(=O)Nc2nccs2)n1CC	-11.3	-3.3	-3.1	-1.9	-0.6	15.5	.	.	.
